Assay [1] can be described thus: Inhibition of bacterial KPC-2 using imipenem as substrate preincubated for 15 mins followed by susbtrate addition and measured after 10 mins by spectrophotometric method. Also on record: species or system Bacteria.
Assay [2] can be described thus: Inhibition of bacterial AmpC using nitrocefin as substrate preincubated for 15 mins followed by susbtrate addition and measured after 10 mins by spectrophotometric method. Also on record: species or system Bacteria.
The nature of assay [3]: Inhibition of bacterial OXA-48 using nitrocefin as substrate preincubated for 15 mins followed by susbtrate addition and measured after 10 mins by spectrophotometric method. Also on record: species or system Bacteria.
The nature of assay [4]: Inhibition of bacterial VIM-2 using nitrocefin as substrate preincubated for 15 mins followed by susbtrate addition and measured after 10 mins by spectrophotometric method. Also on record: species or system Bacteria. In short, it runs like this: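 Purified β-lactamase inhibition. IC50 values are the average of duplicates unless otherwise indicated.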
The subject of assay [5] is Klebsiella pneumoniae. The experiment in a line: Inhibition of KPC-2 in Klebsiella pneumoniae assessed as meropenem antibacterial activity at 4 ug/ml after 16 to 20 hrs by CLSI-based microbroth dilution method (Rvb >= […] ug/ml). A general note: Broth dilution looks for growth in wells or tubes with falling amounts of substance.
Assay [6] concerns Klebsiella pneumoniae. The experiment in a line: Inhibition of OXA-48 in Klebsiella pneumoniae assessed as meropenem antibacterial activity at 4 ug/ml after 16 to 20 hrs by CLSI-based microbroth dilution method (Rvb >= […] ug/ml).
Assay [7] deals with Klebsiella pneumoniae. Kind of assay: Inhibition of VIM-4 in Klebsiella pneumoniae assessed as meropenem antibacterial activity at 4 ug/ml after 16 to 20 hrs by CLSI-based microbroth dilution method (Rvb >= […] ug/ml).
In assay [8] the target is Beta-lactamase VIM-2 (Pseudomonas aeruginosa) (UniProt Q9K2N0). The experiment in a line: Inhibition of VIM-2 in Pseudomonas aeruginosa assessed as meropenem antibacterial activity at 4 ug/ml after 16 to 20 hrs by CLSI-based microbroth dilution method (Rvb >= […] ug/ml).

Structures are written as SMILES. In brackets after ≈: the same amount, converted by molar mass.

As usually defined, the IC50 is the concentration that inhibits the measured activity by half. Low values mean greater potency in that assay, high ones weaker potency in that assay. Turning to `NCC(=O)N[C@H]1CC[C@H](CC(=O)N[C@H]2Cc3cccc(C(=O)O)c3OB2O)CC1`, the IC50 in assay [1] was determined as 34 nM; in assay [2], 6 nM; in assay [3], 355 nM; in assay [4], 594 nM. The MIC in assay [5] amounted to 2 µg/mL (≈ 4.96 µM); in assay [6], 8 µg/mL (≈ 19.8 µM); in assay [7] it was 8 µg/mL (≈ 19.8 µM); in assay [8], 8 µg/mL (≈ 19.8 µM).

`CS(=O)(=O)NCCN[C@H]1CC[C@H](CC(=O)N[C@H]2Cc3cccc(C(=O)O)c3OB2O)CC1`: the half-inhibitory concentration (IC50) in assay [1] amounted to 17 nM; in assay [2], 6 nM; in assay [3], 499 nM; in assay [4], 110 nM. Moreover, the MIC in assay [5] is 4 µg/mL (≈ 8.56 µM); in assay [6], 8 µg/mL (≈ 17.1 µM); in assay [7], 8 µg/mL (≈ 17.1 µM); in assay [8] it was 16 µg/mL (≈ 34.2 µM).

In the case of `O=C(C[C@H]1CC[C@H](NCc2cnc[nH]2)CC1)N[C@H]1Cc2cccc(C(=O)O)c2OB1O`, the IC50 is 36 nM in assay [1], 14 nM in assay [2], 454 nM in assay [3] and 477 nM in assay [4]. For the same compound, the MIC in assay [5] was 1 µg/mL (≈ 2.35 µM); in assay [6], 8 µg/mL (≈ 18.8 µM); in assay [7], 8 µg/mL (≈ 18.8 µM); in assay [8], 1 µg/mL (≈ 2.35 µM).

As to `O=C(C[C@H]1CC[C@H](NCCO)CC1)N[C@H]1Cc2cccc(C(=O)O)c2OB1O`, the half-inhibitory concentration (IC50) in assay [1] worked out at 17 nM; in assay [2] it was 10 nM; in assay [3], 7550 nM; in assay [4], 1400 nM. Further, the MIC was 2 µg/mL (≈ 5.12 µM) in assay [5], 2 µg/mL (≈ 5.12 µM) in assay [6], 0.5 µg/mL (≈ 1.28 µM) in assay [7] and 4 µg/mL (≈ 10.2 µM) in assay [8].

`NCCCN[C@H]1CC[C@H](CC(=O)N[C@H]2Cc3cccc(C(=O)O)c3OB2O)CC1`: the IC50 in assay [1] stood at 70 nM; in assay [2], 5 nM; in assay [3] it was 664 nM; in assay [4] it was 82 nM. In addition, the MIC in assay [5] was determined as 0.5 µg/mL (≈ 1.24 µM); in assay [6] it was 8 µg/mL (≈ 19.8 µM); in assay [7] it was 4 µg/mL (≈ 9.92 µM); in assay [8] it was 0.25 µg/mL (≈ 0.62 µM).

Consider `O=C(C[C@H]1CC[C@H](N2CCNCC2)CC1)N[C@H]1Cc2cccc(C(=O)O)c2OB1O`, for which the IC50 in assay [1] came to 20 nM; in assay [2], 3 nM; in assay [3], 1520 nM; in assay [4] it was 1500 nM. Further, the MIC in assay [5] is 4 µg/mL (≈ 9.63 µM); in assay [6], 16 µg/mL (≈ 38.5 µM); in assay [7] it was 32 µg/mL (≈ 77.1 µM); in assay [8], 16 µg/mL (≈ 38.5 µM).

Regarding `O=C(O)CN[C@H]1CC[C@H](CC(=O)N[C@H]2Cc3cccc(C(=O)O)c3OB2O)CC1`, the half-maximal inhibitory concentration (IC50) is 19 nM in assay [1], 6 nM in assay [2], 3140 nM in assay [3] and 2400 nM in assay [4]. The MIC stood at 4 µg/mL (≈ 9.9 µM) in assay [5], 8 µg/mL (≈ 19.8 µM) in assay [6], 32 µg/mL (≈ 79.2 µM) in assay [7] and 16 µg/mL (≈ 39.6 µM) in assay [8].

For the compound `N[C@H]1CC[C@@H](CC(=O)N[C@H]2Cc3cccc(C(=O)O)c3OB2O)CC1`, the IC50 in assay [1] was determined as 120 nM; in assay [2], 5 nM; in assay [3], 18000 nM; in assay [4] it was 1670 nM. For the same compound, the MIC in assay [5] amounted to 2 µg/mL (≈ 5.78 µM); in assay [6], 16 µg/mL (≈ 46.2 µM); in assay [7] it was 32 µg/mL (≈ 92.4 µM); in assay [8], 32 µg/mL (≈ 92.4 µM).

Regarding `N=C(N)NCCN[C@H]1CC[C@H](CC(=O)N[C@H]2Cc3cccc(C(=O)O)c3OB2O)CC1`, the IC50 worked out at 27 nM in assay [1], 6 nM in assay [2], 1590 nM in assay [3] and 86 nM in assay [4]. In addition, the MIC was found to be 1 µg/mL (≈ 2.32 µM) in assay [5], 2 µg/mL (≈ 4.64 µM) in assay [6], 0.06 µg/mL (≈ 0.139 µM) in assay [7] and 0.5 µg/mL (≈ 1.16 µM) in assay [8].

`NCCN[C@H]1CC[C@@H](CC(=O)N[C@H]2Cc3cccc(C(=O)O)c3OB2O)CC1`: the IC50 in assay [1] was 30 nM; in assay [2], 35 nM; in assay [3], 670 nM; in assay [4], 130 nM. The MIC in assay [5] turned out to be 8 µg/mL (≈ 20.6 µM); in assay [6] it was 8 µg/mL (≈ 20.6 µM); in assay [7], 4 µg/mL (≈ 10.3 µM); in assay [8], 0.5 µg/mL (≈ 1.28 µM).

`CNCCN[C@H]1CC[C@H](CC(=O)N[C@H]2Cc3cccc(C(=O)O)c3OB2O)CC1`: the concentration for half-maximal inhibition (IC50) in assay [1] was determined as 12 nM; in assay [2] it was 11 nM; in assay [3], 579 nM; in assay [4], 2 nM. The MIC in assay [5] came to 0.5 µg/mL (≈ 1.24 µM); in assay [6], 2 µg/mL (≈ 4.96 µM); in assay [7] it was 0.5 µg/mL (≈ 1.24 µM).

Regarding `NCCNc1ccc(CC(=O)N[C@H]2Cc3cccc(C(=O)O)c3OB2O)cc1`, the IC50 in assay [1] was 22 nM; in assay [2], 5 nM; in assay [3], 288 nM; in assay [4] it was 491 nM. For the same compound, the MIC in assay [5] came to 1 µg/mL (≈ 2.61 µM); in assay [6], 1 µg/mL (≈ 2.61 µM); in assay [7] it was 8 µg/mL (≈ 20.9 µM); in assay [8], 0.5 µg/mL (≈ 1.3 µM).

With `NC[C@H]1CC[C@H](CC(=O)N[C@H]2Cc3cccc(C(=O)O)c3OB2O)CC1`, the half-maximal inhibitory concentration (IC50) in assay [1] amounted to 100 nM; in assay [2], 25 nM; in assay [3], 1800 nM; in assay [4] it was 1600 nM. In addition, the MIC worked out at 1 µg/mL (≈ 2.78 µM) in assay [5], 2 µg/mL (≈ 5.55 µM) in assay [6], 8 µg/mL (≈ 22.2 µM) in assay [7] and 4 µg/mL (≈ 11.1 µM) in assay [8].

(Values after ChEMBL document CHEMBL4354828, “Discovery of Taniborbactam (VNRX-5133): A Broad-Spectrum Serine- and Metallo-β-lactamase Inhibitor for Carbapenem-Resistant Bacterial Infections” (J Med Chem, 2020).)
